Test results taken from ChEMBL document CHEMBL1122917, “Vinblastin-23-oyl amino acid derivatives: chemistry, physicochemical data, toxicity, and antitumor activities against P388 and L1210 leukemias” (J Med Chem, 1985).

Experiments:
Type in all cases: functional
Mus musculus [1] = experiment: Percent increase in life span of DBA2 mice after inoculation with L1210 leukemia intravenously at a dose of 50 mg/kg per day; conditions: route intravenous
Method in brief: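 Female DBA2 mice inoculated iv on day 0 with 10^4 L1210 cells; drugs given iv as sulfate salts in physiological saline, mostly once on day 1. %ILS from all deaths and survivors as (T/C × 100) − 100; survivors scored on days 30 and 60.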

Mus musculus [2] = experiment: Percent increase in life span at dose 70 mg/kg/day in 10 mice implanted with P388 leukemia cell line
Method in brief: (§1)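 Female DBA2 mice inoculated iv on day 0 with 10^4 P388 cells; single iv treatment on day 1 with drug as sulfate salt in physiological saline. Survival followed; %ILS from all deaths and survivors as (T/C × 100) − 100, maximal MST 30 days; survivors counted on days 30 and 60. Most experiments confirmed three times.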

Mus musculus [3] = experiment: Number of survivors of DBA2 mice on 30th day after inoculation with L1210 leukemia cell line intravenously at a dose of 50 mg/kg/day; 0/10; conditions: route intravenous
Mus musculus [4] = experiment: Percent increase in life span at dose 80 mg/kg/day in 10 mice implanted with P388 leukemia cell line; method in brief: as §1
Mus musculus [5] = experiment: Percent increase in life span at dose 40 mg/kg/day in 10 mice implanted with P388 leukemia cell line; method in brief: as §1
Mus musculus [6] = experiment: Percent increase in life span at dose 55 mg/kg/day in 10 mice implanted with P388 leukemia cell line; method in brief: as §1
Mus musculus [7] = experiment: Number of survivors on 60th day at dose mg/kg/day in 10 mice implanted with P388 leukemia cell line; 1/10
Mus musculus [8] = experiment: Number of survivors on 60th day at dose mg/kg/day in 10 mice implanted with P388 leukemia cell line; 2/10
Mus musculus [9] = experiment: Percent increase in life span at dose 60 mg/kg/day in 10 mice implanted with P388 leukemia cell line; method in brief: as §1
Mus musculus [10] = experiment: Number of survivors on 30th day at dose 40 mg/kg/day in 10 mice implanted with P388 leukemia cell line; 1/10
Mus musculus [11] = experiment: Number of survivors on 60th day at dose mg/kg/day in 10 mice implanted with P388 leukemia cell line; 7/10
Mus musculus [12] = experiment: Number of survivors on 60th day at dose mg/kg/day in 10 mice implanted with P388 leukemia cell line; 5/10
Mus musculus [13] = experiment: Number of survivors on 30th day at dose 50 mg/kg/day in 10 mice implanted with P388 leukemia cell line; 2/10
Mus musculus [14] = experiment: Number of survivors on 30th day at dose 55 mg/kg/day in 10 mice implanted with P388 leukemia cell line; 7/10
Mus musculus [15] = experiment: Number of survivors of DBA2 mice on 60th day after inoculation with L1210 leukemia cell line intravenously at a dose of 50 mg/kg/day; 0/10; conditions: route intravenous
Mus musculus [16] = experiment: Number of survivors on 30th day at dose 70 mg/kg/day in 10 mice implanted with P388 leukemia cell line; 5/10
Mus musculus [17] = experiment: Number of survivors on 30th day at dose 80 mg/kg/day in 10 mice implanted with P388 leukemia cell line; 7/10
Mus musculus [18] = experiment: Number of survivors on 30th day at dose 60 mg/kg/day in 10 mice implanted with P388 leukemia cell line; 5/10
Mus musculus [19] = experiment: Percent increase in life span at dose 50 mg/kg/day in 10 mice implanted with P388 leukemia cell line; method in brief: as §1
Mus musculus [20] = experiment: Number of survivors on 60th day at dose mg/kg/day in 10 mice implanted with P388 leukemia cell line; 4/10
Mus musculus [21] = experiment: Number of survivors on 60th day at dose 15 mg/kg/day in 10 mice implanted with P388 leukemia cell line; 0/10
Mus musculus [22] = experiment: Number of survivors on 60th day at dose 20 mg/kg/day in 10 mice implanted with P388 leukemia cell line; 0/10
Mus musculus [23] = experiment: Percent increase in life span at dose 15 mg/kg/day in 10 mice implanted with P388 leukemia cell line; method in brief: as §1
Mus musculus [24] = experiment: Percent increase in life span at dose 20 mg/kg/day in 10 mice implanted with P388 leukemia cell line; method in brief: as §1
Mus musculus [25] = experiment: Number of survivors on 60th day at dose 50 mg/kg/day in 10 mice implanted with P388 leukemia cell line; 0/10
Mus musculus [26] = experiment: Percent increase in life span at dose 30 mg/kg/day in 10 mice implanted with P388 leukemia cell line; method in brief: as §1
Mus musculus [27] = experiment: Percent increase in life span at dose 5 mg/kg/day in 10 mice implanted with P388 leukemia cell line; method in brief: as §1
Mus musculus [28] = experiment: Number of survivors on 60th day at dose 30 mg/kg/day in 10 mice implanted with P388 leukemia cell line; 0/10
Mus musculus [29] = experiment: Number of survivors on 60th day at dose 40 mg/kg/day in 10 mice implanted with P388 leukemia cell line; 0/10
Mus musculus [30] = experiment: Number of survivors on 60th day at dose 5 mg/kg/day in 10 mice implanted with P388 leukemia cell line; 0/10
Mus musculus [31] = experiment: Number of survivors on 30th day at dose 20 mg/kg/day in 10 mice implanted with P388 leukemia cell line; 0/10
Mus musculus [32] = experiment: Number of survivors on 30th day at dose 30 mg/kg/day in 10 mice implanted with P388 leukemia cell line; 0/10
Mus musculus [33] = experiment: Number of survivors on 30th day at dose 40 mg/kg/day in 10 mice implanted with P388 leukemia cell line; 0/10
Mus musculus [34] = experiment: Number of survivors on 30th day at dose 5 mg/kg/day in 10 mice implanted with P388 leukemia cell line; 0/10
Mus musculus [35] = experiment: Number of survivors on 30th day at dose 50 mg/kg/day in 10 mice implanted with P388 leukemia cell line; 0/10
Mus musculus [36] = experiment: Number of survivors on 30th day at dose 15 mg/kg/day in 10 mice implanted with P388 leukemia cell line; 0/10
Mus musculus [37] = experiment: Number of survivors on 60th day at dose 55 mg/kg/day in 10 mice implanted with P388 leukemia cell line; 0/10
Mus musculus [38] = experiment: Number of survivors on 60th day at dose 60 mg/kg/day in 10 mice implanted with P388 leukemia cell line; 0/10; method in brief: as §1
Mus musculus [39] = experiment: Number of survivors on 60th day at dose 80 mg/kg/day in 10 mice implanted with P388 leukemia cell line; 0/10
Mus musculus [40] = experiment: Percent increase in life span at dose 65 mg/kg/day in 10 mice implanted with P388 leukemia cell line; method in brief: as §1
Mus musculus [41] = experiment: Number of survivors on 60th day at dose 65 mg/kg/day in 10 mice implanted with P388 leukemia cell line; 0/10
Mus musculus [42] = experiment: Number of survivors on 60th day at dose 70 mg/kg/day in 10 mice implanted with P388 leukemia cell line; 0/10
Mus musculus [43] = experiment: Number of survivors on 30th day at dose 55 mg/kg/day in 10 mice implanted with P388 leukemia cell line; 0/10
Mus musculus [44] = experiment: Number of survivors on 30th day at dose 70 mg/kg/day in 10 mice implanted with P388 leukemia cell line; 0/10
Mus musculus [45] = experiment: Number of survivors on 30th day at dose 80 mg/kg/day in 10 mice implanted with P388 leukemia cell line; 0/10
Mus musculus [46] = experiment: Number of survivors on 30th day at dose 60 mg/kg/day in 10 mice implanted with P388 leukemia cell line; 0/10
Mus musculus [47] = experiment: Number of survivors on 30th day at dose 65 mg/kg/day in 10 mice implanted with P388 leukemia cell line; 0/10

## CCCCOC(=O)[C@H](Cc1c[nH]c2ccccc12)NC(=O)[C@@]1(O)[C@H](O)[C@]2(CC)C=CCN3CC[C@@]4(c5cc([C@@]6(C(=O)OC)C[C@H]7C[N@](CCc8c6[nH]c6ccccc86)C[C@](O)(CC)C7)c(OC)cc5N(C)[C@@]14C)[C@@H]32
Mus musculus [1]
  ILS at 50 mg/kg/day: 44%
Mus musculus [2]
  ILS at 70 mg/kg/day: 52%
Mus musculus [3]
  Survivors: 0
Mus musculus [4]
  ILS at 80 mg/kg/day: > 216%
Mus musculus [5]
  ILS at 40 mg/kg/day: 63%
Mus musculus [6]
  ILS at 55 mg/kg/day: > 163%
Mus musculus [7]
  Survivors: 1
Mus musculus [8]
  Survivors: 2
Mus musculus [9]
  ILS at 60 mg/kg/day: 140%
Mus musculus [10]
  Survivors: 1
Mus musculus [11]
  Survivors: 7
Mus musculus [12]
  Survivors: 5
Mus musculus [13]
  Survivors: 2
Mus musculus [14]
  Survivors: 7
Mus musculus [15]
  Survivors: 0
Mus musculus [16]
  Survivors: 5
Mus musculus [17]
  Survivors: 7
Mus musculus [18]
  Survivors: 5
Mus musculus [19]
  ILS at 50 mg/kg/day: 31.6%
Mus musculus [20]
  Survivors: 4

## CC[C@]1(O)C[C@@H]2C[N@](CCc3c([nH]c4ccccc34)[C@@](C(=O)OC)(c3cc4c(cc3OC)N(C)[C@@]3(C)[C@@](O)(C(=O)N[C@@H](CC(C)C)C(N)=O)[C@H](O)[C@]5(CC)C=CCN6CC[C@]43[C@@H]65)C2)C1
Mus musculus [21]
  Survivors: 0
Mus musculus [22]
  Survivors: 0
Mus musculus [23]
  ILS at 15 mg/kg/day: 8.7%
Mus musculus [24]
  ILS at 20 mg/kg/day: 1.7%
Mus musculus [25]
  Survivors: 0
Mus musculus [26]
  ILS at 30 mg/kg/day: 1.7%
Mus musculus [5]
  ILS at 40 mg/kg/day: 19%
Mus musculus [27]
  ILS at 5 mg/kg/day: 1.7%
Mus musculus [28]
  Survivors: 0
Mus musculus [29]
  Survivors: 0
Mus musculus [30]
  Survivors: 0
Mus musculus [31]
  Survivors: 0
Mus musculus [32]
  Survivors: 0
Mus musculus [33]
  Survivors: 0
Mus musculus [34]
  Survivors: 0
Mus musculus [35]
  Survivors: 0
Mus musculus [36]
  Survivors: 0
Mus musculus [19]
  ILS at 50 mg/kg/day: 15.5%

## CCCCOC(=O)[C@H](CC(C)C)NC(=O)[C@@]1(O)[C@H](O)[C@]2(CC)C=CCN3CC[C@@]4(c5cc([C@@]6(C(=O)OC)C[C@H]7C[N@](CCc8c6[nH]c6ccccc86)C[C@](O)(CC)C7)c(OC)cc5N(C)[C@@]14C)[C@@H]32
Mus musculus [37]
  Survivors: 0
Mus musculus [38]
  Survivors: 0
Mus musculus [2]
  ILS at 70 mg/kg/day: 26.7%
Mus musculus [4]
  ILS at 80 mg/kg/day: 27.6%
Mus musculus [6]
  ILS at 55 mg/kg/day: 23%
Mus musculus [39]
  Survivors: 0
Mus musculus [9]
  ILS at 60 mg/kg/day: 26%
Mus musculus [40]
  ILS at 65 mg/kg/day: 13.8%
Mus musculus [41]
  Survivors: 0
Mus musculus [42]
  Survivors: 0
Mus musculus [43]
  Survivors: 0
Mus musculus [44]
  Survivors: 0
Mus musculus [45]
  Survivors: 0
Mus musculus [46]
  Survivors: 0
Mus musculus [47]
  Survivors: 0
